Reference: article PMC9233146 (Cell chemical biology, 2022)
Values belong to the compound of their own block, whether it stands above or below them.

Tests used:
[1] = system: iCEC2 choroidal endothelial cells; experiment: iCEC2 proliferation assay; type: cell-based, human; details: 48 hour treatment
[2] = system: ARPE19 cells; experiment: ARPE19 proliferation assay; type: cell-based, human; details: 48 hour treatment
[3] = target: T1, recombinant FECH (Homo sapiens, UniProt P22830); experiment: FECH enzymatic activity assay; type: biochemical; details: for inhibitory activity against recombinant FECH: qualitative
T1 sequence (P22830 55-423): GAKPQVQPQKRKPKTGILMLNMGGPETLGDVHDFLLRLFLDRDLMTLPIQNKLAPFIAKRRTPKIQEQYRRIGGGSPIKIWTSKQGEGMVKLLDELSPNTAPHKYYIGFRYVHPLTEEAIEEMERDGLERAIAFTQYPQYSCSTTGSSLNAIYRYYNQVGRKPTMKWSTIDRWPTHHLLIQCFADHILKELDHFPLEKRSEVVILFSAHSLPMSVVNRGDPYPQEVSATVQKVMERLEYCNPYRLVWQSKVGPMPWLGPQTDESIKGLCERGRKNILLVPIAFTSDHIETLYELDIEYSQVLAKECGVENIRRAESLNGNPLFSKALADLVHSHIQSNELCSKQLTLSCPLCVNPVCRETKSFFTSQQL

[4] = system: Human Retinal Endothelial Cell (HREC); experiment: HREC proliferation assay; type: cell-based; details: 48 hour treatment, qualitative
[5] = system: HRECs; experiment: Scratch wound migration assay; type: cell-based, human; details: 8 hour treatment, dose dependent
Method in brief: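 HRECs were grown to confluence in 96-well plates at 37°C, scratched down the well centre with a pipette tip, and treated with test compound. Brightfield images were taken at 8 h. Cells migrating into the scratch were counted manually in six images per treatment and normalised to DMSO. Replicate runs were live-imaged. n=4 technical.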

[6] = system: PPIX and heme in HRECs; experiment: Porphyrin and heme analysis; type: cell-based, human; details: 30 μM 4e ± 1 mM 5-ALA
Method in brief: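 HRECs were grown to 80% confluence and serum-starved overnight. Cells received DMSO or 30 μM test compound for 1 h, then 1 mM 5-ALA or water for a further 2 h. They were pelleted in cold PBS and frozen. Heme and porphyrins were quantified by a core facility following its posted protocols. n=3.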

[7] = target: dopamine D2 receptor DRD2S (Homo sapiens, UniProt P14416); experiment: SafetyScan off-target analysis, DRD2S; type: cell-based
[8] = system: HRECs; experiment: In vitro apoptosis assays; type: cell-based, human; details: 16 hour treatment, 10, 30 and 100 μM
Method in brief: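 HRECs on coated chamber slides, 70% confluent, were treated 16 h with vehicle, test compound (10, 30, 100 μM), or positive controls (1 μM staurosporine for caspase, 10 μM DNase I for TUNEL). After 4% PFA fixation: Triton permeabilisation, anti-cleaved caspase-3 (1:200, overnight, 4°C), fluorescent secondary and Hoechst; or a Click-iT TUNEL kit. Stained cells were counted as % of nuclei in three 40x fields. Three biological repeats.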

[9] = system: HRECs; experiment: Matrigel-based tube formation assay; type: cell-based, human; details: 8 hour treatment, qualitative
Method in brief: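 Matrigel was solidified 20 min at 37°C. HRECs were added at 15,000/well in EGM-2 and dosed with test compound in DMSO. Tubes were watched by brightfield every 2 h and imaged at 8 h. Total tubule length from six images per treatment was normalised to DMSO controls. n=6 technical.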

[10] = system: COXIV subunit I expression in HRECs; experiment: Immunoblot for hemoprotein COXIV subunit I; type: cell-based, human; details: 16 hours, dose dependent (10, 30 or 100 μM)
Method in brief: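 HRECs were treated 16 h with test compound (10, 30 or 100 μM), a reference FECH inhibitor (10 μM) or DMSO. Arms were: 6 h pretreatment with 100 μM succinylacetone or water, or after treatment, medium replaced by EBM-2 with 0.2% serum and 10 μM hemin. Lysate protein (40 μg) was run on 12% SDS-PAGE and PVDF, probed with anti-COX4I1 (1:1000) and β-actin (1:2000). n=3 biological.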

[11] = target: T1, recombinant FECH; experiment: 4e-FECH enzyme kinetic analysis; type: biochemical; details: vs. substrate mesoporphyrin IX; Vmax consistent, KM increased
[12] = system: choroidal neovascularization
[13] = system: FECH activity in HRECs (PPIX accumulation); experiment: Protoporphyrin IX buildup assay; type: cell-based, human; details: highest dose, co-treated with 5-ALA, 3 hour treatment, vs. DMSO
[14] = system: ARPE19 cells; details: ref Basavarajappa et al., 2017; cited from earlier work
[15] = system: HRECs; details: ref Basavarajappa et al., 2017; cited from earlier work
[16] = system: Human Retinal Endothelial Cell (HREC); details: HRECs; ref Basavarajappa et al., 2017; cited from earlier work
[17] = system: HRECs; details: ref Basavarajappa et al., 2017; cited from earlier work; remark: listed apart in the source
[18] = recombinant FECH activity assay

Sequence of dopamine D2 receptor DRD2S (P14416 1-414 isoform P14416-2): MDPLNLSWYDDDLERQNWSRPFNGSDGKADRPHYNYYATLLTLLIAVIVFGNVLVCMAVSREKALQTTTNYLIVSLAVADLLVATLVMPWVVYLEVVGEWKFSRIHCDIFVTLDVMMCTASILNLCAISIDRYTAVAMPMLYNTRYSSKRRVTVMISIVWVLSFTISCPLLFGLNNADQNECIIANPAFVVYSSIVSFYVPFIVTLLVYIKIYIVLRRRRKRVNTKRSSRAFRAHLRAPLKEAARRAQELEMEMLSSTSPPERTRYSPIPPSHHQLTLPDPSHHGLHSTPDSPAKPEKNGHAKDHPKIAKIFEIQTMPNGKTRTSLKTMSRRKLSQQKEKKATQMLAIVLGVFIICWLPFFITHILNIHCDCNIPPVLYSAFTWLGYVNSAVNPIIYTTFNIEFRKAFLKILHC

Compound: CC(C)(C)c1ccc(-c2nc3[nH]c(CNc4ccc5ccccc5n4)cc(=O)n3n2)cc1 [4e, 2-(4-(tert-Butyl)phenyl)-5-((quinolin-2-ylamino)methyl)-[1,2,4]triazolo[1,5-a]pyrimidin-7(4H)-one]
proliferation of iCEC2 cells [1]: more potent than NMPP
antiproliferative effect on ARPE19 cells [2]: did not have a substantial antiproliferative effect
inhibitory activity against recombinant FECH [3]: showed inhibitory activity
IC50 value (range in words) [3, 18]: high nanomolar range
HREC proliferation (antiproliferative effect) [4]: anti-proliferative
HREC migration [5]: blocked the migration ability
PPIX level in HRECs [6]: buildup of FECH substrate PPIX
heme level in HRECs [6]: decrease in heme
EC50 [7]: 98 µM
apoptosis in HRECs (cleaved caspase-3, TUNEL) [8]: did not lead to apoptosis
HREC tube formation [9]: blocked tube formation of HRECs
COXIV subunit I levels in HRECs [10]: decreased COXIV levels
mode of inhibition [11]: competitive inhibition
ocular toxicity (fundus images, OCT) ([12]; day 0, 7 and 14 after laser, intravitreal): no obvious signs of toxicity
decrease in lesion volume (agglutinin and GS-IB4 signal, choroidal flat mounts) ([12]; day 14, both tested doses (50 and 100 μM intravitreal)): > 50%
OCT lesion volume relative to control ([12]; day 14, final intravitreal concentrations of 50 μM as well as 100 μM): significantly reduced
leakage on fluorescein angiography (FA) ([12]; day 14, qualitative): smaller
PPIX accumulation in HRECs [13]: statistically significant PPIX accumulation

Compound: CCCc1cc(=O)n2nc(CNc3ccc(C)cc3)nc2[nH]1 [5c, 5-Propyl-2-((p-tolylamino)methyl)-[1,2,4]triazolo[1,5-a]pyrimidin-7(4H)-one]
IC50 value (range in words) [3, 18]: high nanomolar range
HREC proliferation (antiproliferative effect) [4]: anti-proliferative
HREC tube formation [9]: blocked tube formation of HRECs

Compound: CCCc1cc(=O)n2nc(CNc3ccc(Cl)cc3)nc2[nH]1 [5f, 2-(((4-Chlorophenyl)amino)methyl)-5-propyl-[1,2,4]triazolo[1,5-a]pyrimidin-7(4H)-one]
inhibitory activity against recombinant FECH [3]: potent FECH inhibitors

Compound: CCCc1cc(=O)n2nc(CNc3ccc(F)c(Cl)c3)nc2[nH]1 [5i, 2-(((3-Chloro-4-fluorophenyl)amino)methyl)-5-propyl-[1,2,4]triazolo[1,5-a]pyrimidin-7(4H)-one]
inhibitory activity against recombinant FECH [3]: strongest inhibitory activity
HREC proliferation (antiproliferative effect) [4]: did not affect HREC proliferation

Second part, led by results:

inhibitory activity against recombinant FECH [3]: strongest inhibitory activity
Compound: CCCc1cc(=O)n2nc(CNc3ccc(F)c(F)c3)nc2[nH]1 [5k, 2-(((3,4-Difluorophenyl)amino)methyl)-5-propyl-[1,2,4]triazolo[1,5-a]pyrimidin-7(4H)-one]
HREC proliferation (antiproliferative effect) [4]: did not affect HREC proliferation

FECH activity inhibition ([3]; 10 μM, positive control in the screen): completely inhibited
IC50 [3, 18]: 0.45 µM
Compound: N-methylprotoporphyrin [NMPP]
proliferation of iCEC2 cells [1]: antiproliferative
proliferation of ARPE19 cells [14]: did not block proliferation
inhibition of HREC tube formation, active concentrations [15]: single-digit micromolar concentrations
GI50 [16]: 30 µM
inhibition of HREC migration, active concentrations [17]: single-digit micromolar concentrations
